Read-outs that look alike come from different tables or passages of the source.
Assays:
[1] = tested on: patients with multiple myeloma, and T‐ and B‐cell lymphomas; settings: three times weekly for 3 weeks of a 28‐day cycle; cited from earlier work
[2] = Pilot 2 intra‐tumoral AR‐42 concentration by LC‐MS/MS; type: in vivo, human
Summary of the method: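 The oral test compound was given at 40 mg three times weekly for 3 weeks before resection. Each VS was divided into peripheral capsule and center, and samples were frozen quickly. Drug was measured by LC-MS/MS against a standard curve of known concentrations, as the mean of three runs. Tumor:plasma ratio = capsule or center concentration ÷ pre-anesthesia plasma concentration.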

[3] = day one, cited from earlier work
[4] = tested on: AKT phosphorylation in primary human VS cells; assay: AKT phosphorylation in primary VS cells; type: cell-based; settings: Figure S2
[5] = tested on: NF2‐deficient benign meningioma Ben‐Men‐1 cells; settings: cited from earlier work
[6] = tested on: patients with sporadic VS or meningioma; assay: Pilot 2 safety and tolerability; type: in vivo, human
Summary of the method: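 Phase 0 pre-surgical study: 40 mg of the test compound orally three times weekly for 3 weeks before planned VS/meningioma resection. Adults >18 y had ECOG 0-1, normal organ and marrow function, and could swallow capsules. Excluded were pregnancy, malabsorption, chronic corticosteroids, prolonged QT, active infection, and concurrent antineoplastic therapy or radiotherapy.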

[7] = tested on: Ben‐Men‐1 xenograft; settings: cited from earlier work
[8] = tested on: p‐AKT, p‐S6 and p‐ERK in VS and meningioma; assay: Pilot 2 fluorescent Western blotting of resected tumors; type: in vivo, human
Summary of the method: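 Patients took 40 mg of the test compound orally three times weekly for 3 weeks before resection. VS were split into peripheral capsule and center. Tumor lysates were run on fluorescent Western blots for p-AKT, total AKT, p-S6, total S6, p-ERK and total ERK. Phospho/total ratios were expressed as percent of an untreated banked VS or meningioma set as 100%.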

[9] = tested on: schwannoma xenografts; settings: cited from earlier work
[10] = tested on: human VS cells; settings: cited from earlier work
[11] = tested on: NF2‐associated or sporadic VS or meningiomas; assay: Pilot 1 tumor volumetric measurement by MRI; type: in vivo, human
[12] = Patient # 2.7 (meningioma), 40 mg
[13] = Patient 1.1, 837 days on AR‐42, Left parieto‐occipital Meningioma
[14] = Patient 1.1, 837 days on AR‐42, Right neck Schwannoma
[15] = Patient 1.1, Left parieto‐occipital Meningioma
[16] = Patient 1.1, Right IAC Schwannoma
[17] = Patient 1.1, Right neck Schwannoma
[18] = Patient 1.2, 84 days on AR‐42, Right intradural C1 Meningioma
[19] = Patient 1.2, Left trigeminal Schwannoma
[20] = Patient 1.2, Right intradural C1 Meningioma

Compound: CC(C)[C@H](C(=O)Nc1ccc(C(=O)NO)cc1)c1ccccc1 [AR‐42]
- Maximum tolerated dose (MTD) [1]: 40 mg
- Concentration in meningioma capsule ([2]; 40 mg): 5300 nM
- Concentration in meningioma tumor center ([2]; 40 mg): 1800 nM
- Concentrations of AR‐42 in VS ([2]; 40 mg): 230 to 620 nM
- Concentration in tumors, Capsule ([2]; Patient # 2.1 (VS), 40 mg): 624.2 nM
- Concentration in tumors, Center ([2]; Patient # 2.1 (VS), 40 mg): 577.0 nM
- Concentration in tumors, Capsule ([2]; Patient # 2.2 (VS), 40 mg): 429.4 nM
- Concentration in tumors, Center ([2]; Patient # 2.2 (VS), 40 mg): 586.6 nM
- Concentration in tumors, Capsule ([2]; Patient # 2.4 (VS), 40 mg): 230.6 nM
- Concentration in tumors, Center ([2]; Patient # 2.4 (VS), 40 mg): 289.0 nM
- Concentration in tumors, Capsule ([2]; Patient # 2.6 (VS), 40 mg): 16.2 nM
- Concentration in tumors, Center ([2]; Patient # 2.6 (VS), 40 mg): 7.1 nM
- Concentration in tumors, Capsule [2, 12]: 5296.6 nM
- Concentration in tumors, Center [2, 12]: 1766.2 nM
- Meningioma (subject 2.7) AR‐42 level higher than the VS ([2]; WHO grade I meningioma): 10 fold
- AR‐42 concentrations in tumors compared with plasma ([2]; all tumors, Pilot 2, 40 mg): higher
- Mean maximal plasma concentration ([3]; 60 mg dose): 1.48 (±0.38) μM
- Maximum plasma concentration ([3]; Patient 1.7, 80 mg dose): 3.25 µM
- AKT phosphorylation in primary human VS cells [4]: reduced AKT phosphorylation
- IC50 ([5]; read-out: IC50, Ben‐Men‐1 cells): 1 µM
- IC50 ([5]; read-out: IC50 for meningiomas, previous in vitro studies): ~1 µM
- Arrhythmias or QT changes ([6]; Pilot 2, 40 mg): no arrhythmias or QT changes
- Grade 3 or 4 toxicities ([6]; Pilot 2, 3 weeks at 40 mg): no grade 3 or 4 toxicities
- Meningioma tumor volumes [7]: markedly diminished meningioma tumor volumes
- Tumor return after treatment ([7]; followed 6 months post‐treatment): tumors did not return
- p‐S6 in meningioma ([8]; Patient 2.7, vs untreated meningioma): reduction in p‐S6
- p‐AKT in meningioma ([8]; Patient 2.7, vs untreated meningioma tumors): not reduced
- Levels of p‐ERKs and p‐S6 in AR‐42‐treated VS ([8]; vs untreated VS, 40 mg): substantially reduced in three of four
- p‐AKT levels in AR‐42‐treated VS tumors ([8]; vs untreated VS, 40 mg): decreased p‐AKT levels in three of four
- AKT activation in schwannoma xenografts [9]: decreased AKT activation
- Apoptosis in schwannoma xenografts [9]: induced apoptosis
- Growth of schwannoma xenografts [9]: inhibited the growth of schwannoma xenografts
- IC50 ([10]; read-out: IC50, growth inhibition of human VS cells): 0.5 µM
- IC50 ([10]; read-out: IC50 for schwannomas, previous in vitro studies): ~0.5 µM
- Median on‐treatment estimated annual growth rate ([11]; 11 evaluable lesions): 22%
- Median post‐treatment estimated annual growth rate ([11]; 11 evaluable lesions): 10%
- % Volume growth on Rx [11, 13]: 54%
- On Rx response [11, 13]: PD (progressive disease (>20% increase in volume))
- % Volume growth on Rx ([11]; Patient 1.1, 837 days on AR‐42, Right IAC Schwannoma): −2%
- % Volume growth on Rx [11, 14]: 52%
- On Rx response [11, 14]: PD (progressive disease (>20% increase in volume))
- Change in GR Pre to On Rx (%) [11, 15]: −128%
- Change in GR Pre to post Rx [11, 15]: −26%
- Est. annual growth rate On Rx (%) [11, 15]: 23%
- Est. annual growth rate Post Rx [11, 15]: 125%
- Change in GR Pre to On Rx (%) [11, 16]: −61%
- Change in GR Pre to post Rx [11, 16]: −10%
- Est. annual growth rate On Rx (%) [11, 16]: −1%
- Est. annual growth rate Post Rx [11, 16]: 50%
- Change in GR Pre to On Rx (%) [11, 17]: −69%
- Change in GR Pre to post Rx [11, 17]: −79%
- Est. annual growth rate On Rx (%) [11, 17]: 22%
- Est. annual growth rate Post Rx [11, 17]: 12%
- % Volume growth on Rx ([11]; Patient 1.2, 84 days on AR‐42, Left trigeminal Schwannoma): −9%
- % Volume growth on Rx [11, 18]: 26%
- On Rx response [11, 18]: PD (progressive disease (>20% increase in volume))
- Change in GR Pre to On Rx (%) [11, 19]: −54%
- Change in GR Pre to post Rx [11, 19]: −11%
- Est. annual growth rate On Rx (%) [11, 19]: −46%
- Est. annual growth rate Post Rx [11, 19]: −3%
- Change in GR Pre to On Rx (%) [11, 20]: 122%
- Change in GR Pre to post Rx [11, 20]: −6%
- Est. annual growth rate On Rx (%) [11, 20]: 138%

— article PMC8513424 (Laryngoscope Investigative Otolaryngology, 2021)
